Experimental findings from ChEMBL document CHEMBL4732120, “Discovery of novel PARP/PI3K dual inhibitors with high efficiency against BRCA-proficient triple negative breast cancer” (Eur J Med Chem, 2021) are described below.

In general, IC50 refers to the concentration needed to halve the response being measured. What is called Papp A→B is the apparent permeability from the apical to the basolateral side of a cell layer.

Data set [1] is described as follows: Intrinsic clearance in mouse liver microsomes measured after 1 hr. The conditions noted are these: read-out: CLH. It counts as ADME, Microsome. Put shortly:
(§1)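 Compound incubated 1 h with mouse, rat, dog, monkey or human liver microsomes. Derived values were the elimination rate constant k, the elimination half-life T1/2 and the intrinsic clearance CLint.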
A general note: Microsomes from liver hold many membrane-bound enzymes, among them those of drug oxidation.

Data set [2] relates to MDA-MB-468. As to the kind of experiment: Antitumor activity against human MDA-MB-468 cells xenografted in BALB/c mouse assessed as tumor growth inhibition at 50 mg/kg, ip administered every two days for 34 days relative to control. The conditions noted are these: MDA-MB-468, ip, 816 h, read-out: TGI. For orientation: In xenograft studies the graft and the host belong to different species.

Data set [3] deals with MDA-MB-468. The data set can be described thus: Antiproliferative activity against human MDA-MB-468 cells measured after 7 days by Celltiter-glo assay. It counts as functional, cell-based. The conditions noted are these: MDA-MB-468, 168 h. Put shortly: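 MDA-MB-468 cells grown in RPMI1640 with 10% FBS at 37 °C, 5% CO2. Seeded the day before dosing, grown 12 h, then exposed to a range of concentrations for 7 days. Viability read by CellTiter-Glo luminescence after 10 min at room temperature. Inhibition % = (1 − (RLU cpd − blank)/(RLU DMSO − blank)) × 100. IC50 from nonlinear regression of normalized dose-response.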

Data set [4] can be described thus: Elimination rate constant in rat liver microsomes measured after 1 hr. The format is ADME, Microsome. The procedure, abridged: as §1
Data set [5] can be described thus: Toxicity in Sprague-Dawley rat assessed as change in body weight at 1000 mg/kg, po administered as single dose measured on day 2 (reference value: 273 +/- 15 g). The conditions noted are these: in vivo, 48 h, time 2 day. It counts as organism-based.
Data set [6] has as its target Poly [ADP-ribose] polymerase 2 (Homo sapiens, UniProt Q9UGN5). As to the kind of experiment: Inhibition of PARP2 (unknown origin).
Data set [7] can be described thus: Toxicity in Sprague-Dawley rat assessed as change in body weight at 1000 mg/kg, po administered as single dose measured during adaptation period (reference value: 258 +/- 13 g). It counts as organism-based. The conditions noted are these: in vivo.
Data set [8] can be described thus: Intrinsic clearance in monkey liver microsomes measured after 1 hr. The format is ADME, Macaca mulatta, Microsome. The following applies: rhesus monkey, read-out: CLH. Put shortly:
as §1

Data set [9] concerns the target Phosphatidylinositol 4,5-bisphosphate 3-kinase catalytic subunit gamma isoform (Homo sapiens, UniProt P48736). The data set can be described thus: Inhibition of PI3Kgamma (unknown origin).
Data set [10] concerns the target Phosphatidylinositol 4,5-bisphosphate 3-kinase catalytic subunit alpha isoform (Homo sapiens, UniProt P42336). The data set can be described thus: Inhibition of PI3Kalpha (unknown origin). The procedure, abridged:
(§2)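 PARP-1 and PI3Kα enzyme inhibition. IC50 taken from dose-response curves and given as mean ± SD of three independent experiments.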

A short description of data set [11]: Elimination rate constant in human liver microsomes measured after 1 hr. It counts as ADME, Microsome. Put shortly: as §1
Data set [12] has as its system MDA-MB-468. As to the kind of experiment: Induction of apoptosis in human MDA-MB-468 cells assessed as late apoptotic cells at 1 uM measured after 72 hrs by Annexin V-FITC/propidium iodide staining based flow cytometry (reference value: 0.78%). The format is functional.
Data set [13] can be described thus: Intrinsic clearance in human liver microsomes measured after 1 hr. The format is ADME, Microsome. The conditions noted are these: read-out: CLH. Put shortly:
as §1

Data set [14] can be described thus: Apparent permeability across apical to basolateral side in human Caco2 cells at 5 uM measured after 120 mins. The format is ADME, cell-based. The following applies: Caco-2. The procedure, abridged: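 Bidirectional permeability run, apical-to-basolateral and basolateral-to-apical. Test compound at 5 µM, incubated 120 min. Papp (10^-6 cm/s), recovery (%) and efflux ratio reported as the mean of two experiments.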
In general terms: Caco-2 cells form a polarised layer with tight junctions and transporters.

Data set [15] in a line: Toxicity in Sprague-Dawley rat assessed as change in body weight at 1000 mg/kg, po administered as single dose measured on day 7 (reference value: 298 +/- 14 g). The conditions noted are these: in vivo, 168 h, time 7 day. The format is organism-based.
Data set [16] relates to MDA-MB-468. The data set can be described thus: Induction of apoptosis in human MDA-MB-468 cells assessed as early apoptotic cells at 1 uM measured after 72 hrs by Annexin V-FITC/propidium iodide staining based flow cytometry (reference value: 3.88%). The format is functional.
Data set [17] can be described thus: Elimination rate constant in dog liver microsomes measured after 1 hr. It counts as ADME, Canis lupus familiaris, Microsome. The procedure, abridged: as §1
A short description of data set [18]: Toxicity in MDA-MB-468 cells xenografted BALB/c mouse assessed as change in body weight at 50 mg/kg, ip administered every two days for 34 days measured at 2 days interval during compound dosing. The conditions noted are these: in vivo, 816 h.
A short description of data set [19]: Elimination rate constant in monkey liver microsomes measured after 1 hr. The conditions noted are these: rhesus monkey. The format is ADME, Macaca mulatta, Microsome. Put shortly:
as §1

The target of data set [20] is Voltage-gated inwardly rectifying potassium channel KCNH2 (Homo sapiens, UniProt Q12809). As to the kind of experiment: Inhibition of human ERG.
Voltage-gated inwardly rectifying potassium channel KCNH2, sequence (Q12809 whole entry): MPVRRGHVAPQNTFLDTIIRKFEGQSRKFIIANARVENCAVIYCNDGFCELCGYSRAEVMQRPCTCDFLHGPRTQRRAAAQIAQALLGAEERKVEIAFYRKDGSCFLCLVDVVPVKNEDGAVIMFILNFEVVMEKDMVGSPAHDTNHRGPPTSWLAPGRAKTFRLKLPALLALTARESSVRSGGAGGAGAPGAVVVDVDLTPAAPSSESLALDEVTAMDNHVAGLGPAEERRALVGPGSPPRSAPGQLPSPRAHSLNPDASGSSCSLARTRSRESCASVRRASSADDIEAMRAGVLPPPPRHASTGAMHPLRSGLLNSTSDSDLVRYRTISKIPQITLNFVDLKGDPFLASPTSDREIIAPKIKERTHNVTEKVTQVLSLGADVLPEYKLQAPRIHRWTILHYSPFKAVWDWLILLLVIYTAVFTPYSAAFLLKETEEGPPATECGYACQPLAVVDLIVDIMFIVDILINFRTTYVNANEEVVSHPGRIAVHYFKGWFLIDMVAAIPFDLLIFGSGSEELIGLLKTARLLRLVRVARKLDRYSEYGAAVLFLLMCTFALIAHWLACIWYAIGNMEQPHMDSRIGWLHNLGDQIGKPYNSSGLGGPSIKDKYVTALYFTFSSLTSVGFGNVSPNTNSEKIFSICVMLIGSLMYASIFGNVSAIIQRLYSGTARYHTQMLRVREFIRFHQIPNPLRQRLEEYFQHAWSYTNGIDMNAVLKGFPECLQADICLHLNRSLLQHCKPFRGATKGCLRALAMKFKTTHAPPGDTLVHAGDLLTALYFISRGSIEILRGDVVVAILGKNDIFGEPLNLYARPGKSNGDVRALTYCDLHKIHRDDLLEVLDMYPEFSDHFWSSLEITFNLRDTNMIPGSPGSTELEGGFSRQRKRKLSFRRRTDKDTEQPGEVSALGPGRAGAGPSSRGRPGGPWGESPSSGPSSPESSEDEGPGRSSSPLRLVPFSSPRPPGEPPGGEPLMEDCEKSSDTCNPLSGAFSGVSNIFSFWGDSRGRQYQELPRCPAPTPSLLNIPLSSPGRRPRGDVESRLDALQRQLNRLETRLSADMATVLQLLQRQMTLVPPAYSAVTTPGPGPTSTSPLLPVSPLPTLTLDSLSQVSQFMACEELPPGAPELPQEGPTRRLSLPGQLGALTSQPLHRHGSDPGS
For data set [21], the system named is MDA-MB-468. As to the kind of experiment: Induction of apoptosis in human MDA-MB-468 cells assessed as viable cells at 1 uM measured after 72 hrs by Annexin V-FITC/propidium iodide staining based flow cytometry (reference value: 95.2%). The format is functional. The following applies: read-out: Activity.
Data set [22] deals with Poly [ADP-ribose] polymerase 1 (Homo sapiens, UniProt P09874). As to the kind of experiment: Inhibition of PARP1 (unknown origin). The procedure, abridged:
as §2

The nature of data set [23]: Toxicity in Sprague-Dawley rat administered as single oral dose. The conditions noted are these: in vivo. The procedure, abridged:
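Sprague-Dawley rats, n = 6 (3 male, 3 female), given a single oral dose of 1000 mg/kg. Deaths and body-weight change were recorded to estimate the maximum tolerated dose.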

Phosphatidylinositol 4,5-bisphosphate 3-kinase catalytic subunit gamma isoform, sequence (P48736 whole entry, canonical isoform): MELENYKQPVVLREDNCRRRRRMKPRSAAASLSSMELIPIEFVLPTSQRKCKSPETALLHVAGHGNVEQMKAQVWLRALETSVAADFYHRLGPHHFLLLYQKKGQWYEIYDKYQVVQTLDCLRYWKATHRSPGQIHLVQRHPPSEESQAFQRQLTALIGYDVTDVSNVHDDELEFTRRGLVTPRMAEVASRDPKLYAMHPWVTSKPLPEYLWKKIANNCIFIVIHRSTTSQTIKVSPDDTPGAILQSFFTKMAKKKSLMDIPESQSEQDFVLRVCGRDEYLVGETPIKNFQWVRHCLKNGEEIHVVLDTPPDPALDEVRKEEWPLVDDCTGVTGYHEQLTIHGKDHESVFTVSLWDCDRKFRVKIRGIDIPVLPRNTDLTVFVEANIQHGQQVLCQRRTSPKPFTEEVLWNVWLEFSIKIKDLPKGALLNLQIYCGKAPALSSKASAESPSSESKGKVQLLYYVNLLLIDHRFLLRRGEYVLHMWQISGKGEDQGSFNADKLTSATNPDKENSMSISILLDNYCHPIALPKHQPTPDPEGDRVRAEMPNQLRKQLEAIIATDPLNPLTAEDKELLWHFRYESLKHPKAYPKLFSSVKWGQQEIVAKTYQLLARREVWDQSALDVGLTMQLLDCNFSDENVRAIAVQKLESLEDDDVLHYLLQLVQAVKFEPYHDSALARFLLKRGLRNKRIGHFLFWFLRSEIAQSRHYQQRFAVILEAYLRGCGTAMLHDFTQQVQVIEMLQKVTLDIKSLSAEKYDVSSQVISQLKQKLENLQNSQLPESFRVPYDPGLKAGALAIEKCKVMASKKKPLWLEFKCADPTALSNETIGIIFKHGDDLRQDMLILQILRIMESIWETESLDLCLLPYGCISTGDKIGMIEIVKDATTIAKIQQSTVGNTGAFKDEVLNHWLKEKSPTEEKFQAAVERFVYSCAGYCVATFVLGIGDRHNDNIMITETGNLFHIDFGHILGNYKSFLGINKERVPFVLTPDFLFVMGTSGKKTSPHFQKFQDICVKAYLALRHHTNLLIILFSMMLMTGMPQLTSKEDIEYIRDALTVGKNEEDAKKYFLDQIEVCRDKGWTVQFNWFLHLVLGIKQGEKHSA
Phosphatidylinositol 4,5-bisphosphate 3-kinase catalytic subunit alpha isoform, sequence (P42336 whole entry, canonical isoform): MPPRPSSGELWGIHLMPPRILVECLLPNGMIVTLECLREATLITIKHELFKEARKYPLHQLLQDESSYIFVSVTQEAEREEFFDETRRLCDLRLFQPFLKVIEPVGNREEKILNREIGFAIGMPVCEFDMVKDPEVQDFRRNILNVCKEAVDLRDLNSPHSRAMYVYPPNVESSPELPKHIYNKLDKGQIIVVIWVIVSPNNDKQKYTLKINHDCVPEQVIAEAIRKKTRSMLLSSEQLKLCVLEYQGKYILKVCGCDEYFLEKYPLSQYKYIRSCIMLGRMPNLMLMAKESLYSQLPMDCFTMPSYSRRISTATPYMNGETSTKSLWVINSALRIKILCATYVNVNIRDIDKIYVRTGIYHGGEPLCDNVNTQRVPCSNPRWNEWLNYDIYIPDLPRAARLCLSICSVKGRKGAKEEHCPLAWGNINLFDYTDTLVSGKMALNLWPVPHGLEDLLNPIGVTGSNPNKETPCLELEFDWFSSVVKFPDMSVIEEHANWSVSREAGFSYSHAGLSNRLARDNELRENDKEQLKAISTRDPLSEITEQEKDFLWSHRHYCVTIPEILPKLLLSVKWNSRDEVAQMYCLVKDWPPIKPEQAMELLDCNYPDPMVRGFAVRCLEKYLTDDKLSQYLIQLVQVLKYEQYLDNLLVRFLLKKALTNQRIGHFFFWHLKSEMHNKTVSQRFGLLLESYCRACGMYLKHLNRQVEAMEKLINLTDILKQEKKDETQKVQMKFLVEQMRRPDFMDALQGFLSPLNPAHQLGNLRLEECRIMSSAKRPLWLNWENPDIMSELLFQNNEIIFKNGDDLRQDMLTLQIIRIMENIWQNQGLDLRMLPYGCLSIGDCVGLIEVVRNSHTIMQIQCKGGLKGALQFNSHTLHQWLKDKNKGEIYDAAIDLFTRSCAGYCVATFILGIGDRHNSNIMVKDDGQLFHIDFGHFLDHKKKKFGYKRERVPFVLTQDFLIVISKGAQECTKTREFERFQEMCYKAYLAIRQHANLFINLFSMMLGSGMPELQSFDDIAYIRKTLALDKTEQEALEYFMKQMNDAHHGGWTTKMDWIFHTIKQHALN
Poly [ADP-ribose] polymerase 1, sequence (P09874 whole entry): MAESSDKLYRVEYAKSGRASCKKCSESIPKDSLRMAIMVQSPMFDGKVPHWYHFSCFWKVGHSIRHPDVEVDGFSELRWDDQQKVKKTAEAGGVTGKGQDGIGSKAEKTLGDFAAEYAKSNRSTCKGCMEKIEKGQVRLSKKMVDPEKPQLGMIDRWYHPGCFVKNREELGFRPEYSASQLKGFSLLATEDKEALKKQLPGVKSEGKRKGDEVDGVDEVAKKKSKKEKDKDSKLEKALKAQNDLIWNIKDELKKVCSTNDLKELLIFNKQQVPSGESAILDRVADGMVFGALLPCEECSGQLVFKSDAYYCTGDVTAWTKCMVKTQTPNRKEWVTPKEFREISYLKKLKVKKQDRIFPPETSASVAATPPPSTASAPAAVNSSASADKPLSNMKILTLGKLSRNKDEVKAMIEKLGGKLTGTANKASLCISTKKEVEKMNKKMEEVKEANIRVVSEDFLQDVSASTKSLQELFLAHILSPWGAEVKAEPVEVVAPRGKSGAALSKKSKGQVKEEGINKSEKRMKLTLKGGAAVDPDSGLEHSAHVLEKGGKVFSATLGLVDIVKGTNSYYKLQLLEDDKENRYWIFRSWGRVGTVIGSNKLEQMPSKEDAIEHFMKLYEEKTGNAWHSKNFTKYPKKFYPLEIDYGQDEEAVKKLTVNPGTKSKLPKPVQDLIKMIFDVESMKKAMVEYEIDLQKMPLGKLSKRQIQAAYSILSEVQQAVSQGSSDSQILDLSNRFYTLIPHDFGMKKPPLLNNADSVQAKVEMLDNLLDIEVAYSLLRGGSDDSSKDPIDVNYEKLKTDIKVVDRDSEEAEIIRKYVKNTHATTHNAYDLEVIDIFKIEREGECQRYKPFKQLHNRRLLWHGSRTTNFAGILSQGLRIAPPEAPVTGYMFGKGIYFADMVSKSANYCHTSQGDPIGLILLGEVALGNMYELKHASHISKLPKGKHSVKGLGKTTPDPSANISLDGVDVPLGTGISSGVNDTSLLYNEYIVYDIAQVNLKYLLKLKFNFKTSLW
Poly [ADP-ribose] polymerase 2, sequence (Q9UGN5 whole entry): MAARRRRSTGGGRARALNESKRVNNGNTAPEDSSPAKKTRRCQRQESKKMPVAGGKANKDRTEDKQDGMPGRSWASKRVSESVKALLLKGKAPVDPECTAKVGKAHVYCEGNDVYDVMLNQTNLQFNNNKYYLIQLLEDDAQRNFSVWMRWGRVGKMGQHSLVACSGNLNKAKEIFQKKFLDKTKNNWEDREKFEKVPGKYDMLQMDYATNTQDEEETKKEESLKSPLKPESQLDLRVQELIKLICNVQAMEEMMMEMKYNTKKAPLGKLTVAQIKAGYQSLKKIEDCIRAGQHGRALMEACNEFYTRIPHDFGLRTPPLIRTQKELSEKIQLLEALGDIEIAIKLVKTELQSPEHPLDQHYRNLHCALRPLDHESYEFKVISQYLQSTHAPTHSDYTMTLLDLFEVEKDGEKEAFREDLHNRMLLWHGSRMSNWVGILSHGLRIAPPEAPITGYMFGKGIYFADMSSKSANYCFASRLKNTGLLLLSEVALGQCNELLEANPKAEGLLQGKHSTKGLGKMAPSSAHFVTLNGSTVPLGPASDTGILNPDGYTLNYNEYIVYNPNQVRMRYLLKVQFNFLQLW

`NC(=O)c1cccc2cc(C(=O)N3CCN(c4nc(-c5cnc(NC(=O)CN6CCOCC6)cc5C(F)(F)F)nc(N5CCOCC5)n4)CC3)oc12`: the microsomal CLint stood at 79.7 µL/min/mg in [1], 30.7 µL/min/mg in data set [8] and 14.7 µL/min/mg in [13]. In the data set on MDA-MB-468 [2], the inhibition in vivo at 50 mg/kg came to 54.6%. In addition, the IC50 with MDA-MB-468 [3] amounted to 1400 nM; in data set [6], 6.2 nM; in [9], 1100 nM; in data set [10], 64 nM; in data set [20] it was 29400 nM; in [22], 13.8 nM. For the same molecule, the k el at 1 h in data set [4] is 0.000275 s⁻¹; in data set [11], 0.000122 s⁻¹; in data set [17] it was 0.000245 s⁻¹; in data set [19] it was 0.000255 s⁻¹. The Activity in [5] was 267 g; in [7] it was 256 g; in the data set with MDA-MB-468 [12], 13.5%; in data set [15], 281 g; with MDA-MB-468 [16], 15.8%; in [18], “Non-Toxic”. Moreover, the Papp A→B at 2 h, 5 µM in data set [14] is 8.42 ×10⁻⁶ cm/s. For the same molecule, the viability at 1 µM in the data set on MDA-MB-468 [21] worked out at 67.2%. This molecule also came in with an MTD in [23] above 1000 mg/kg.
